Here are results for 18 compounds from ChEMBL document CHEMBL1125028, “Resolved pyrrolidine, piperidine, and perhydroazepine analogues of the muscarinic agent N-methyl-N-(1-methyl-4-pyrrolidino-2-butynyl)acetamide” (J Med Chem, 1990).

The species named for one experiment is Cavia porcellus. The experiment in a line: Slope of schild plot in guinea pig ileum was determined. In kind it is functional. The method, boiled down: (§1)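 Guinea pig ileum in Tyrode solution (pH 7.4) with 0.3 mM hexamethonium, 37 °C; isotonic contractions recorded at 1 g tension. Cumulative concentration-response curves built with agonist concentration stepped by a factor of 2.15. Maximal response expressed relative to carbachol. Antagonism tested at no fewer than four antagonist concentrations. Means ± SE over the number of ileal preparations.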
For the compound `CC(=O)N1CCCC[C@H]1C#CCN1CCCC1`, the “Slope of Schild plot” value was found to be 0.99.
As for `CC(=O)N1CCC[C@@H]1C#CCN1CCCC1`, the “Slope of Schild plot” value is 1.05.
As for `CC(=O)N1CCCCC[C@@H]1C#CCN1CCCC1`, the “Slope of Schild plot” value is recorded as 1.27.
Take `CC(=O)N1CCCC[C@@H]1C#CCN1CCCC1`: the “Slope of Schild plot” value is recorded as 0.86.
Same read-out and setting: the figure for `CC(=O)N1CCCCC[C@H]1C#CCN1CCCC1` is 1.17; for `CC(=O)N1CCC[C@H]1C#CCN1CCCC1` it is 0.8.
Same read-out and setting: the figure for `CC(=O)N1CCCCCC1C#CC[N+](C)(C)C` (racemic) is 1.03; for `CC(=O)N1CCCCC1C#CCN1CCCC1` (racemic) it is 0.88.
On the same count and under the same terms, the figure for `CC(=O)N1CCCCCC1C#CCN(C)C` (racemic) is 1.1; for `CC(=O)N1CCCCC1C#CCN(C)C` (racemic) it is 0.9; for `CC(=O)N1CCCC1C#CCN1CCCC1` (racemic) it is 0.9.
Regarding `CC(=O)N1CCCCCC1C#CCN1CCCC1` (racemic), the “Slope of Schild plot” value turned out to be 1.17.

The species named for another experiment is Cavia porcellus. The experiment in a line: Maximum contractile response in guinea pig ileum relative to that elicited by carbachol was determined. It is filed as functional. The method, boiled down:
as §1
`CC(=O)N(C)[C@H](C)C#CCN1CCCC1` registered an Emax of 0.83.
Still for that read-out and setting: the result for `CC(=O)N1CCC[C@@H]1C#CCN1CCCC1` reads 0; that for `CC(=O)N1CCCCC[C@@H]1C#CCN1CCCC1`, 0; that for `CC(=O)N1CCCCC[C@H]1C#CCN1CCCC1`, 0.
Turning to `CC(=O)N1CCC[C@H]1C#CCN1CCCC1`, the Emax is 0.
Compound `CC(=O)N1CCCCC1C#CCN1CCCC1` (racemic) registered an Emax of 0.
With `CC(=O)N1CCCCC1C#CC[N+](C)(C)C` (racemic), the Emax is on record as 0.75.
`CC(=O)N1CCCCCC1C#CCN(C)C` (racemic) showed an Emax of 0.
In turn, `CC(=O)N1CCCCC1C#CCN(C)C` (racemic) returned an Emax of 0.
On the same count and under the same terms, the figure for `CC(=O)N1CCCC1C#CCN1CCCC1` (racemic) is 0; for `CC(=O)N1CCCC1C#CC[N+](C)(C)C` (racemic) it is 0.8; for `CC(=O)N1CCCC1C#CCN(C)C` (racemic) it is 0.
`CC(=O)N1CCCCCC1C#CCN1CCCC1` (racemic) returned an Emax of 0.
Consider `C[N+](C)(C)CCOC(N)=O.[Cl-]` [CARBACHOL], for which the Emax was determined as 1.

The next experiment has as its target Muscarinic acetylcholine receptor. The experiment is described as follows: (§2) Dissociation constant towards Muscarinic acetylcholine receptor in guinea pig ileum. It is filed as tissue-based, Cavia porcellus. The method, boiled down:
as §1
`CC(=O)N1CCCC1C#CC[N+](C)(C)C` (racemic) came in with a Kd of 49500 nM.

Biological target in a further experiment: not listed separately
The experiment is described as follows: Inhibition of specific binding of [3H]NMS to Muscarinic acetylcholine receptor in rat cerebral cortex by using competitive binding assay. In kind it is tissue-based. The method, boiled down:
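Male Sprague–Dawley rat (200–300 g) cortex homogenized in 50 mM Na/K phosphate pH 7.4, spun 30000g 10 min, resuspended at 10 mg wet tissue/mL. Incubated with 0.3 nM (-)-[3H]NMS and test ligand, 30 min at 30 °C; filtration assay. […] IC50 by one-site nonlinear fit, converted to Ki by Cheng–Prusoff. Three determinations in triplicate.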
`CC(=O)N1CCCC[C@H]1C#CCN1CCCC1`: the Ki is 1480 nM.
For `CC(=O)N1CCC[C@@H]1C#CCN1CCCC1`, the Ki came out at 410 nM.
Still for that read-out and setting: the result for `CC(=O)N1CCCCC[C@@H]1C#CCN1CCCC1` reads 42 nM.
Same read-out and setting: the result for `CC(=O)N1CCCC[C@@H]1C#CCN1CCCC1` reads 16 nM; that for `CC(=O)N1CCCCC[C@H]1C#CCN1CCCC1`, 2070 nM; that for `CC(=O)N1CCC[C@H]1C#CCN1CCCC1`, 5160 nM.
Same read-out and setting: the result for `CC(=O)N1CCCCCC1C#CC[N+](C)(C)C` (racemic) reads 1230 nM.
In turn, `CC(=O)N1CCCCC1C#CCN1CCCC1` (racemic) yielded a Ki of 44 nM.
Take `CC(=O)N1CCCCC1C#CC[N+](C)(C)C` (racemic): affinity was put at a Ki of 750 nM. This Ki is about 17-fold higher than that of the compound before.
Still for that read-out and setting: the figure for `CC(=O)N1CCCCCC1C#CCN(C)C` (racemic) is 2900 nM.
As to `CC(=O)N1CCCCC1C#CCN(C)C` (racemic), the Ki was 2260 nM.
`CC(=O)N1CCCC1C#CCN1CCCC1` (racemic): the affinity corresponds to a Ki of 670 nM.
Same read-out and setting: the figure for `CC(=O)N1CCCC1C#CC[N+](C)(C)C` (racemic) is 6100 nM.
`CC(=O)N1CCCC1C#CCN(C)C` (racemic): the Ki is 25400 nM.
Still for that read-out and setting: the result for `CC(=O)N1CCCCCC1C#CCN1CCCC1` (racemic) reads 82 nM.

Another experiment deals with Muscarinic acetylcholine receptor. The description is as §2. In kind it is tissue-based, Cavia porcellus.
Compound `CC(=O)N(C)[C@H](C)C#CCN1CCCC1` registered a Kd of 200 nM.
The same measure, in the same setting: the figure for `CC(=O)N1CCCC[C@H]1C#CCN1CCCC1` is 6320 nM.
For the compound `CC(=O)N1CCC[C@@H]1C#CCN1CCCC1`, the Kd came out at 1160 nM.
Same read-out and setting: the figure for `CC(=O)N1CCCCC[C@@H]1C#CCN1CCCC1` is 161 nM; for `CC(=O)N1CCCC[C@@H]1C#CCN1CCCC1` it is 80 nM; for `CC(=O)N1CCCCC[C@H]1C#CCN1CCCC1` it is 7850 nM.
`CC(=O)N(C)[C@@H](C)C#CCN1CCCC1` showed a Kd of 3230 nM.
`CC(=O)N1CCC[C@H]1C#CCN1CCCC1` came in with a Kd of 16010 nM.
Same read-out and setting: the result for `CC(=O)N1CCCCCC1C#CC[N+](C)(C)C` (racemic) reads 3550 nM; that for `CC(=O)N1CCCCC1C#CCN1CCCC1` (racemic), 97 nM.
On the same count and under the same terms, the result for `CC(=O)N1CCCCCC1C#CCN(C)C` (racemic) reads 7000 nM.
Same read-out and setting: the figure for `CC(=O)N1CCCCC1C#CCN(C)C` (racemic) is 8300 nM; for `CC(=O)N1CCCC1C#CCN1CCCC1` (racemic) it is 1400 nM.
On to `CC(=O)N1CCCC1C#CCN(C)C` (racemic), for which the Kd worked out at 125000 nM.
Same read-out and setting: the result for `CC(=O)N1CCCCCC1C#CCN1CCCC1` (racemic) reads 110 nM.

Another experiment has the same target. The experiment is described as follows: Compound was tested for its potency against Muscarinic acetylcholine receptor in guinea pig ileum. It is filed as functional, tissue-based, Cavia porcellus.
Regarding `CC(=O)N(C)[C@H](C)C#CCN1CCCC1`, the EC50 came out at 94 nM. This lies in the double-digit nanomolar range.
On the same count and under the same terms, the result for `CC(=O)N1CCCCC1C#CC[N+](C)(C)C` (racemic) reads 2800 nM; that for `CC(=O)N1CCCC1C#CC[N+](C)(C)C` (racemic), 7500 nM.

The term Kd denotes the equilibrium constant for the complex coming apart. One may read the Ki as a measure of affinity in units of concentration, obtained from inhibition or displacement. A low value points to tighter binding. One may read the EC50 as the concentration needed to bring the measured effect to its halfway point.
